Reference: ChEMBL document CHEMBL1147547, “Novel GSK-3 inhibitors with improved cellular activity” (Bioorg Med Chem Lett, 2004)
The source made the active and inactive calls. The calls are words filed in the database; no cut-off is given here.

Columns and labels:
[1] = target: T1, Glycogen synthase kinase-3 (Homo sapiens, UniProt P49840+P49841); test: Inhibition of glycogen synthase kinase-3 (GSK3-beta); assay type: protein assay
Summary of the method: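 GSK-3β (20 nM final) in HEPES pH 7.2 with 10 mM MgCl2, 0.1 mg/mL BSA, 1 mM DTT, 0.3 mg/mL heparin. Substrate 2.8 µM biotinylated phospho-primed GS peptide, with 2.5 µM ATP plus [γ-33P]-ATP. Stopped after 40 min with EDTA. Streptavidin SPA beads added and counted. Reported as pIC50.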

[2] = target: T1, Glycogen synthase kinase-3; test: Maximal glycogen synthesis in rat L6 skeletal muscle cells in response to 1 uM insulin; assay type: functional, cell-based
Summary of the method: (§1)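 Rat L6 muscle cells, with glycogen synthesis tracked as 14C-glucose incorporated into glycogen. Maximum glycogen produced by the compound is expressed as a percentage of the maximum produced by 1 µM insulin.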

MDCK = test: Cell permeation in MDCK cells; assay type: functional, Canis lupus familiaris
[3] = target: T1, Glycogen synthase kinase-3; test: Stimulation of glycogen synthesis in rat skeletal muscle L6 cells
[4] = target: T1, Glycogen synthase kinase-3; test: Maximal glycogen synthesis in rat L6 skeletal muscle cells in response to 1 uM insulin (inactive); assay type: functional, cell-based; summary of the method: as §1

T1 sequence (P49840 whole entry, looked up): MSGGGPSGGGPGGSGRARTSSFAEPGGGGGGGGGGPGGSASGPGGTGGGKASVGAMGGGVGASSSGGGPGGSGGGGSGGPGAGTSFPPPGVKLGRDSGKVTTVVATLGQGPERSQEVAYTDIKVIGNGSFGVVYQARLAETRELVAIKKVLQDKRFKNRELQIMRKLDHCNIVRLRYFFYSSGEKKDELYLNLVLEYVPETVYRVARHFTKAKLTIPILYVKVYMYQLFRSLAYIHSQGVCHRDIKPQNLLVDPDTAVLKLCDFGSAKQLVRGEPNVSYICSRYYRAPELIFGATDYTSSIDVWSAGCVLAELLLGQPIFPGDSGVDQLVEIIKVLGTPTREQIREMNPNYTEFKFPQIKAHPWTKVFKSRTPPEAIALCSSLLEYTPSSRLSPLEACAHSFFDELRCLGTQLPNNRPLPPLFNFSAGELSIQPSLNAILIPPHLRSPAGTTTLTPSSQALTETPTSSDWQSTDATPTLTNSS
T1 sequence (P49841 whole entry, looked up): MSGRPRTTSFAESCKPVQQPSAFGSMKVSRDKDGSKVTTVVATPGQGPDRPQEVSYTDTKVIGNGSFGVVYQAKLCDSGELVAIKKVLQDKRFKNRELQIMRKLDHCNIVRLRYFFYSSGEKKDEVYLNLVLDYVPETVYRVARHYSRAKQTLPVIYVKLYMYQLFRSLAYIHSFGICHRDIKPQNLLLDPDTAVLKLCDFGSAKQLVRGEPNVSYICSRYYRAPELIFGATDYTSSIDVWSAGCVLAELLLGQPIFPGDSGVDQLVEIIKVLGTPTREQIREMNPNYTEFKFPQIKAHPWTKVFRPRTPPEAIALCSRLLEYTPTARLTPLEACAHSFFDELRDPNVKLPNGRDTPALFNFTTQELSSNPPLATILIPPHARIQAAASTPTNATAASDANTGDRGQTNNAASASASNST

Log IC50 [1] | Max [2] | EC50 [3] | Max [4] | Compound | Cell permeation (MDCK)
-8.8 | 76% | 2330 nM |  | CN(C)CCNC(=O)c1ccc(/C=N/Nc2ncnc3c2cnn3-c2cccc3[nH]cnc23)cc1 [PYRAZOLOPYRIMIDINE 1] | 1.5 ×10⁻⁶ cm/s
-8.2 | 57% | 230 nM |  | Fc1ccc(/C=N/Nc2ncnc3c2cnn3-c2cccc3[nH]cnc23)cc1 | 9.2 ×10⁻⁶ cm/s
-8.3 | 54% | 240 nM |  | CS(=O)(=O)c1ccc(/C=N/Nc2ncnc3c2cnn3-c2cccc3[nH]cnc23)cc1 | 6.1 ×10⁻⁶ cm/s
-7.5 | 46% | 1880 nM |  | COc1cccc(-n2ncc3c(N/N=C/c4ccc(C(=O)O)cc4)ncnc32)c1 | 6.5 ×10⁻⁶ cm/s
-7 | 48% | 1220 nM |  | C(=N\Nc1ncnc2c1cnn2-c1ccccc1)/c1ccncc1 | 9.9 ×10⁻⁶ cm/s
-7.8 | 26% | 4000 nM |  | COc1cccc(-n2ncc3c(N/N=C/c4ccc(C(=O)NCCN(C)C)cc4)ncnc32)c1 | 1.5 ×10⁻⁶ cm/s
-8.1 |  |  | inactive | COc1cccc(-n2ncc3c(N/N=C/c4ccc(F)cc4)ncnc32)c1 [GW817396X] | 0.5 ×10⁻⁶ cm/s
-7.7 |  |  |  | CN(C)CCNC(=O)c1ccc(/C=N/Nc2ncnc3c2cnn3-c2ccccc2)cc1 | 9.8 ×10⁻⁶ cm/s
-8.4 | 45% | 110 nM |  | C(=N\Nc1ncnc2c1cnn2-c1cccc2[nH]cnc12)/c1ccncc1 | 21.2 ×10⁻⁶ cm/s
-6.2 |  |  |  | Fc1ccc(/C=N/Nc2ncnc3c2cnn3-c2ccccc2)cc1 | 0.5 ×10⁻⁶ cm/s
 | 37% | 220 nM |  | COc1cccc(-n2ncc3c(N/N=C/c4ccncc4)ncnc32)c1 [GW784752X] | 12.7 ×10⁻⁶ cm/s
-8.6 | 19% | 310 nM |  | COc1cccc(-n2ncc3c(N/N=C/c4ccc(S(C)(=O)=O)cc4)ncnc32)c1 [PYRAZOLOPYRIMIDINE 2] | 16.8 ×10⁻⁶ cm/s
-8.3 | 42% | 2730 nM |  | O=C(O)c1ccc(/C=N/Nc2ncnc3c2cnn3-c2cccc3[nH]cnc23)cc1 | 1.7 ×10⁻⁶ cm/s
